PMI act – increases human mannose-6-phosphate isomerase activity | P34949 | AID 1214 | purified human PMI, coupled resazurin fluorescence, 20 min; active compounds read high; 1 = vehicle control, 0 substrate-free wells | activation factor at 20 µM | hit rate 0.005% among 190,000;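 active means activation factor of 2 or more at 20 µM, relative to plate controls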
Target sequence (P34949 whole entry, looked up): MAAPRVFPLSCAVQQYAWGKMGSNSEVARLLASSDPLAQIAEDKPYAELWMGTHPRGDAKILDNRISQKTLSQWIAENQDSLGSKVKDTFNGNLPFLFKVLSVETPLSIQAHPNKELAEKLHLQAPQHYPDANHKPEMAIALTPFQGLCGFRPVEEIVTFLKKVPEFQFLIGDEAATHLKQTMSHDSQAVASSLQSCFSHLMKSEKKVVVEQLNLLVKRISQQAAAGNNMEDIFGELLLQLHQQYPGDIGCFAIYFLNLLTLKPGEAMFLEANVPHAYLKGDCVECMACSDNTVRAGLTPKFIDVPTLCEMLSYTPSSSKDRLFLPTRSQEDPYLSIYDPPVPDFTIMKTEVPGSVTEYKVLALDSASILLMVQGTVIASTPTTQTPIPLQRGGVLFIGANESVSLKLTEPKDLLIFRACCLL
TNAP act hiacc – increases human TNAP activity under high phosphate acceptor concentration; purified TNAP, CDP-star luminescence, 1 M DEA, 30 min; active compounds read high; 0 = EDTA background, 1 = DMSO-only activity; activation factor at 20 µM; 200,000 tested, under 10 active;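 active means activation factor at least 2 at 20 µM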
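system = human TNAP | amount = enzyme diluted 1/800 final | reagent = 100 µM CDP-star substrate | signal = luminescent substrate turnover signal | dosing = one dose, 20 µM | benchmarks = EDTA negative control, DMSO positive control | measure = activation factor | timing = 30 min reaction, room temperature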
TNAP inh no acc – blocks human TNAP activity with no phosphate acceptor present; hit rate 0.26% among 200,000; purified TNAP, CDP-star luminescence, 30 min; inhibition, % at 20 µM; P05186;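 active means tissue-nonspecific alkaline phosphatase inhibition above about 50% at 20 µM in the single-dose screen, limit read from the data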
PMI act hi M6P – PMI (human) activation, high substrate; P34949; coupled PMI enzyme assay, resazurin fluorescence, 20 min; active compounds read high; 1 = untreated enzyme, 0 = substrate-free blank; activation factor at 20 µM; hit rate 0.34% among 190,000; AID 1216;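 active means activation factor of 2 or more at 20 µM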
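Material: human phosphomannose isomerase with PGI, G6PDH, diaphorase coupling enzymes. Quantity: 15 ng/mL PMI. Medium: HEPES pH 7.4 buffer with MgCl2 and Tween-20. Reagent: Near-saturating mannose-6-phosphate, 1.0 mM. Compound: 20 µM single dose. Times: enzyme reaction with compound 20 min at room temperature. Detection: resorufin fluorescence at Ex 544/Em 590 nm.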
TNAP inh hiacc – blocks human TNAP under high phosphate acceptor concentration. P05186. purified TNAP, CDP-star luminescence, 1 M DEA. inhibition, % at 20 µM. hit rate 0.03% among 200,000. AID 1135;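 active means over 50% inhibition of tissue-nonspecific alkaline phosphatase at 20 µM in the single-dose screen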
Of the large screens only hits and unclear results are named; the others gave an inactive call. An excerpt weighted towards active compounds, which were near 0.6% of everything screened.

O=C(CCn1cnc2ccccc2c1=O)Nc1nc(-c2ccc(Br)cc2)cs1	none
CCN(CC)c1ccc(C(=O)NC(=S)N2CCN(Cc3ccc4c(c3)OCO4)CC2)cc1	none
Oc1ccc(N=Nc2nc(-c3ccccc3)c(-c3ccccc3)[nH]2)cc1	TNAP inh hiacc 57.7
CCOC(=O)C1=C(N)N(c2ccccc2Oc2ccccc2)C(=O)C1	none
CC1CCN(C(=O)c2ccc(SCc3ccccc3F)c([N+](=O)[O-])c2)CC1	none
C/C(=N\Nc1ccc(Cl)cc1)c1c(O)cc(C)oc1=O	PMI act hi M6P 2.6
O=C(CCCN1CC=C(n2c(=O)[nH]c3ccccc32)CC1)c1ccc(F)cc1	TNAP inh no acc 62.8
C#CCNC(=O)C(C)c1ncc(C(F)(F)F)cc1Cl (configuration not stated)	none
C=CCNC(=O)/C(C#N)=C/c1ccc(OS(=O)(=O)c2ccc(C)cc2)c(OC)c1	none
COCC1CCN(Cc2cn[nH]c2-c2ccc(OC)cc2F)C1 (configuration not stated)	TNAP inh no acc 74 (no result: PMI act, PMI act hi M6P)
CC(C)CCNC(=O)CNC(=S)N(Cc1ccccc1)Cc1cccnc1	none
O=C(NCC1CCCCC1)c1cccc(S(=O)(=O)NCc2cccnc2)c1	none
CN(NS(C)(=O)=O)c1c(C#N)c(C(F)(F)F)nn1C	none
CS(=O)c1ccccc1COC(=O)Nc1ccccc1 (configuration not stated)	none
Cc1cc(C)c2c(N=NN3CCCCC3)[nH]nc2n1	none
Oc1ccc(/C(Cc2ccccn2)=N\Nc2ccccc2)c(O)c1	PMI act hi M6P 2.5
Clc1cccc(N/N=C/c2ccncc2)c1	none
CC(C)Cc1cc(C(=O)N2CCC(N3CCC(C(=O)N4CCCC4)CC3)CC2)n[nH]1	TNAP inh no acc 87
O=C(O)CCC(=O)Nc1ccc(C(=O)OCC(=O)c2ccc(Cl)cc2Cl)cc1	none
O=C1CCC2(CC1)NC(=O)N(c1ccccc1)N2	PMI act hi M6P 2.6
COc1ccc(S(=O)(=O)Nc2ccc(O)c(Sc3ncn[nH]3)c2)cc1	TNAP inh no acc 79
COc1ccc(-n2c(O)c(/C=N/NS(=O)(=O)c3cccc([N+](=O)[O-])c3)c3ccccc3c2=O)cc1OC	PMI act hi M6P 2.1
CCN(CC)N=Nc1[nH]nc2nc(C)cc(C)c12	PMI act hi M6P 2
O=[N+]([O-])c1ccc(N/N=C/c2cccc(O)c2O)c(S(=O)(=O)N2CCOCC2)c1	TNAP inh no acc 79
CCN=C(N/N=C/c1ccc([N+](=O)[O-])cc1)SC	PMI act hi M6P 2.1
Cc1cc(Cl)ccc1C(=O)C1CCCN(C(=O)c2n[nH]c3c2CCCC3)C1 (configuration not stated)	none
COc1cc(/C=N/NC(=O)c2cc(C34CC5CC(CC(C5)C3)C4)[nH]n2)ccc1O	TNAP inh no acc 54.4
CC(=O)/C(=N/Nc1cccc(Cl)c1)N1CCOCC1	PMI act hi M6P 2
CCOC(=O)c1[nH]c(C)c(C(=O)N2CCN(c3ccccc3OC)CC2)c1C	none
CCOc1cc(/C=N/OC(C)=O)ccc1OCc1ccccc1	none
CCOC(=O)c1c(C)c(C(=O)O)n(C)c1C	none
C=CCOc1c(OC)cc(/C=N/Nc2cccc(C(=O)O)c2)c(Br)c1Br	PMI act hi M6P 2.4
Cc1[nH]c2ccccc2c1/C=N/Nc1ccc(F)cc1F	PMI act hi M6P 2.1
O=Cc1c(Sc2ccccc2)nc2ccccn2c1=O	none
C=CCNC(=S)NN=C1CCCCCCC1	none
COc1ccccc1NC(=O)CN1CCSc2ccccc21	none
C=CCSc1n[nH]c(-c2ccc(OC)cc2)n1	TNAP inh no acc 80
C/C(=N\Nc1ccc(F)cc1F)c1ccc(Br)s1	PMI act hi M6P 2.6
O=C(N/N=C/c1c[nH]c2ccccc12)c1cc(-c2ccccc2)n[nH]1	TNAP inh no acc 87.4
COc1cccc(NC(=O)Cc2ccccc2)c1	none
CCOC(=O)c1sc(-n2[nH]c(C)cc2=O)nc1C	PMI act hi M6P 2.4
C/C(=N\Nc1cccc2cccnc12)c1ccc(C)cc1	PMI act hi M6P 2.1
CC(C)CCC(C(=O)O)C(C)CC(=O)NNC(=O)c1ccco1 (configuration not stated)	none (no result: PMI act, PMI act hi M6P)
CCCn1c2c(c(O)c(C(=O)Nc3ccccc3)c1=O)CCCC2	none
O=C(O)c1cc(-c2cccs2)[nH]n1	TNAP inh no acc 83.4
CCOCCCNC(=S)NCCCNc1nc2ccc(C)cc2cc1C#N	PMI act hi M6P 2.1
Cc1nc(-c2ccccc2)sc1C(=O)NN	none
Cc1[nH]nc(-c2ccc(O)c(C)c2O)c1Oc1ccccc1	TNAP inh no acc 72
CN(C)c1ccc(/C=N/Nc2ccc(-n3ccnc3)nn2)cc1	PMI act hi M6P 2.2
C/C(=N\NC(=O)c1ccc(Cl)cc1)c1ccc(Br)s1	none
Cc1cc(O)c(C=Nc2cccc(Cl)c2)c(=O)o1	none
CCOC(=O)C1=C2NC(=O)c3ccccc3N2C(=O)C1	PMI act hi M6P 2
CC(C)CSc1n[nH]c(N)n1	TNAP inh no acc 50
O=C(O)c1sc2cc(C(F)(F)F)cnc2c1-c1ccccc1	none
O=C(/C=C/c1ccc(Br)o1)Nc1nccs1	PMI act hi M6P 2
CCNC(=S)NS(=O)(=O)c1ccc(F)cc1	none
Cc1cc(C(=O)Nc2nc(-c3ccccn3)cs2)ccc1[N+](=O)[O-]	PMI act hi M6P 2.4
Oc1cccc2cc3cccc(O)c3c(O)c12	PMI act hi M6P 2.2
COc1cccc(-c2cn3nc(C)c(C)nc3n2)c1	PMI act hi M6P 2.1
CN(C)c1ccc(C(=S)N2CCOCC2)cc1Br	PMI act hi M6P 2.6
CC(=O)Nc1n[nH]c(-c2ccc(C)cc2)c1C	TNAP inh no acc 85.1
O=[N+]([O-])c1ccccc1N/N=C\c1ccccc1Cl	none
O=c1cc(CSc2nnc(Nc3ccccc3F)s2)nc2sccn12	TNAP inh no acc 52.3
Cc1nn(-c2ccccc2)c(C)c1/C=N/NC(=O)c1cc(C2CC2)[nH]n1	none
Oc1ccccc1/C=N/Nc1ccccc1	PMI act hi M6P 2.3
CC(C)Cc1cc(C(=O)N2CCC(N3CCC(C(=O)NC4CC4)CC3)CC2)n[nH]1	TNAP inh no acc 92
